Data set [1] is described as follows: (§1) Cytotoxic concentration required to reduce the viability of mock-infected cells was determined by using MTT assay. The gist of the method:
(§2)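 Viability of mock-infected cells read by MTT, run in parallel with the antiviral assay. Value is the dose giving a 50% loss of viability. Mean of three independent determinations.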
On the technique in general: Formazan colour is commonly taken as a measure of viable cells.

Data set [2] can be described thus: Selectivity index was determined. Format: functional.
Data set [3] has as its target Human immunodeficiency virus type 1 integrase (Human immunodeficiency virus 1, UniProt Q7ZJM1). The experiment in a line: Inhibitory activity against HIV-1 integrase.
A further data set concerns MT4. The experiment in a line: Effective concentration required to reduce the exponential growth of MT-4/KB cells. Format: functional, cell-based. Particulars: Homo sapiens. The method in brief:
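Cell-based HIV-1 multiplication assay in MT-4 cells, run in parallel with cytotoxicity on mock-infected cells. Value is the concentration giving 50% reduction of exponential growth of MT-4/KB cells. Mean of three independent determinations.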

Data set [4] in a line: as §1. Format: functional. The gist of the method:
as §2

Results on 13 compounds are retold here after ChEMBL document CHEMBL1147498, “6-aryl-2,4-dioxo-5-hexenoic acids, novel integrase inhibitors active against HIV-1 multiplication in cell-based assays” (Bioorg Med Chem Lett, 2004).

SMILES strings stand for the structures. Where “and” joins values, the source holds several entries; their conditions need not be identical. Equal entries are not always repeated.

As a reminder, the CC50 is the concentration giving 50% cytotoxicity. One may read the IC50 as the midpoint of a concentration-inhibition curve. A low value points to greater potency in that assay. By EC50 is commonly meant the concentration giving half of the maximal effect. A higher EC50 goes with lower potency in that assay.

Human immunodeficiency virus type 1 integrase, sequence (Q7ZJM1 whole entry): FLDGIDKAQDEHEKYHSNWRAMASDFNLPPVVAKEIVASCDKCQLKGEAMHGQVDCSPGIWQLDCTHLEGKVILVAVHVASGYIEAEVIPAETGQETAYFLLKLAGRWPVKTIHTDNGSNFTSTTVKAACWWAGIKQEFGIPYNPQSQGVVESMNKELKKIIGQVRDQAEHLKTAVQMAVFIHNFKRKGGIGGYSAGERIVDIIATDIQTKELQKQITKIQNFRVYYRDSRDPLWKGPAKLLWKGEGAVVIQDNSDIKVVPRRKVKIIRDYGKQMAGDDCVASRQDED

Consider `O=C(/C=C/c1cccn1Cc1ccc(F)cc1)CC(=O)C(=O)O`, for which, in data set [1], half-maximal cytotoxicity (CC50) was put at 80 µM. Moreover, the Selectivity index in data set [2] was found to be 7.3. For the same compound, in data set [3], the IC50 was 61 µM and 72 µM. Also, it took 11 µM to reach a half-maximal effect with MT4 (EC50).
Regarding `CCOC(=O)C(=O)CC(=O)/C=C/c1cccn1Cc1ccc(F)cc1`, half-maximal cytotoxicity in data set [1] (CC50) was put at 55 µM. Further, in the data set with MT4, the 50% effective concentration (EC50) is 12 µM.
The compound `O=C(/C=C/c1cccn1Cc1ccc(Cl)cc1)CC(=O)C(=O)O` came in with a CC50 in data set [1] of 95 µM. The IC50 in data set [3] was 50 µM and 65 µM. The compound also returned an EC50 with MT4 of more than 95 µM.
In data set [1], `CCOC(=O)C(=O)CC(=O)/C=C/c1cccn1Cc1ccc(C)cc1` registered a CC50 of 7 µM. In addition, the EC50 in the data set with MT4 was more than 7 µM.
Taken in the same sequence, the figures for `CCOC(=O)C(=O)CC(=O)/C=C/c1cccn1Cc1ccc(Cl)cc1` were 52 µM and more than 52 µM.
In the case of `O=C(O)C(=O)CC(=O)c1cccn1Cc1ccc(F)cc1`, in the data set on MT4, the EC50 is 1.5 µM.
In turn, `Cc1ccc(Cn2cccc2/C=C/C(=O)CC(=O)C(=O)O)cc1` had a CC50 in data set [1] of 41 µM. Further, the EC50 in the data set with MT4 is more than 41 µM.
As for `O=C(/C=C/c1cccn1Cc1ccccc1)CC(=O)C(=O)O`, the CC50 in data set [1] came to 61 µM. The same compound had an EC50 in the data set with MT4 of 1.5 µM.
For the compound `CCOC(=O)C(=O)CC(=O)/C=C/c1cccn1Cc1ccccc1`, the CC50 in data set [1] was 17 µM. In other words, the double-digit micromolar range.
As to `O=C(/C=C/c1cccn1Cc1ccc([N+](=O)[O-])cc1)CC(=O)C(=O)O`, the IC50 in data set [3] was 76 µM and 92 µM. In the data set with MT4, this compound showed an EC50 of more than 33 µM. In data set [4], this compound yielded a half-maximal cytotoxic concentration (CC50) of 33 µM.
For `CCOC(=O)C(=O)CC(=O)/C=C/c1cccn1Cc1ccc(OC)cc1`, the midpoint of cytotoxicity in data set [1], the CC50, lay at 27 µM. Besides, the 50% effective concentration (EC50) with MT4 is more than 27 µM.
Regarding `COc1ccc(Cn2cccc2/C=C/C(=O)CC(=O)C(=O)O)cc1`, the cytotoxic concentration (CC50) in data set [1] is 78 µM. The EC50 in the data set with MT4 is more than 78 µM.
`CCOC(=O)C(=O)CC(=O)/C=C/c1cccn1Cc1ccc([N+](=O)[O-])cc1` returned a CC50 in data set [1] of 31 µM. For the same compound, in data set [3], the IC50 is 57 µM and 45 µM. This compound gave an EC50 in the data set on MT4 of more than 31 µM.
